Drawing on BindingDB's records for doi:10.1021/jm990942i (University of Montpellier, 2000), this text covers Ki for two compounds.

A word on the Ki: it is the equilibrium dissociation constant of an inhibitor or competing ligand from its target. The low end stands for a stronger hold on the target, the high end for a looser hold on the target.

This experiment deals with Gastrin-releasing peptide receptor (Rattus norvegicus, UniProt P52500). In words: In vitro binding affinity against bombesin / GRP receptors on rat pancreatic acini. The method in brief:
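Male Wistar rat dispersed pancreatic acini (about 1 mg/mL protein) incubated 60 min at 37 °C with 20 pM (3-[125I]iodotyrosyl15)GRP and varying analogue; pellet centrifuged at 10000g, washed twice, counted. Nonspecific binding with 10 μM unlabeled BN. Specific binding as %, mean ± SD of three experiments in duplicate.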

Gastrin-releasing peptide receptor, sequence (P52500 whole entry N28S): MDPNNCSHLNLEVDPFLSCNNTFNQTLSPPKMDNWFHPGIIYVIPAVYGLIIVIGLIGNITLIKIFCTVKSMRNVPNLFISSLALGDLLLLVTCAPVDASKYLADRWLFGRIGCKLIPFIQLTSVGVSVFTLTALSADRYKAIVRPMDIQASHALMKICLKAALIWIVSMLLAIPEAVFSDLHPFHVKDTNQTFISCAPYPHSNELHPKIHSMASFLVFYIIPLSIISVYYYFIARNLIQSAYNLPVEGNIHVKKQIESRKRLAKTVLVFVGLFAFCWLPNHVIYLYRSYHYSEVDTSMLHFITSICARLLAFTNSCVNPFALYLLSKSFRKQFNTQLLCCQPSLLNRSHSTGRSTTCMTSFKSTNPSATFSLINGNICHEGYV

On to `CC(C)CC(NC(=O)C(CC(C)C)NC(=O)C(Cc1cnc[nH]1)NC(=O)Cn1c(=O)n(CCNC(=O)C(Cc2c[nH]c3ccccc23)NC(=O)C(CCC(N)=O)NC(=O)[C@H](N)Cc2ccccc2)c(=O)c2ccccc21)C(N)=O` (some centres not stated) [Bombesin analogues], for which the Ki was > 1 µM.
Under `CC(C)CC(NC(=O)C(CC(C)C)NC(=O)C(Cc1cnc[nH]1)NC(=O)[C@H](Cc1ccccc1)N1CC[C@H](NC(=O)C(C)NC(=O)C(Cc2c[nH]c3ccccc23)NC(=O)C(CCC(N)=O)NC(=O)[C@H](N)Cc2ccccc2)C1=O)C(N)=O` (some centres not stated) [Bombesin analogues] stands > 1 µM.
